Values joined by “and” are separate entries in the source; they are usually repeats but may differ in a detail not shown here. Equal entries are not always repeated. Square brackets hold non-standard residues; d marks the D form. Peptide text beside a SMILES is read from it. * marks the point of attachment. Hydrocinnamoyl = O=C(CCc1ccccc1)*; Undecanoyl = CCCCCCCCCCC(=O)*; pGlu = O=C1CC[C@@H](C(=O)O)N1; Ac6c = NC1(C(=O)O)CCCCC1; Cbz = O=C(OCc1ccccc1)*; NHPh = c1ccc(N*)cc1; NHOH = ON*

The test is filed under the species Rattus norvegicus. Nature of the test: Inhibition of rat recombinant Rab geranylgeranyltransferase at 100 uM in presence of canine Rab7 and rat REP1 NBD-FPP based continuous fluorimetric assay. A digest of the protocol: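 Continuous fluorometric assay in 96/384-well format: 3 μM Rab7, 3 μM REP1, 9 μM NBD-FPP and 400 nM RabGGTase, with or without inhibitor. […] IC50 was calculated from three independent measurements.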
Regarding `O=C(/C=C/c1ccc(F)cc1)N[C@@H](CO)C(=O)N[C@@H](Cc1ccccc1)C(=O)N[C@@H](CO)C(=O)Nc1ccccc1`, the inhibition amounted to 73%.

In the case of `COC(=O)[C@H](Cc1ccc(O)cc1)NC(=O)CNC(=O)[C@H](Cc1c[nH]cn1)NC(=O)OCc1ccccc1` (Cbz-His-Gly-Tyr-OMe), the inhibition was 70%. The same measure for `CCCCCCCCCCOc1ccc(C(=O)N[C@@H](Cc2c[nH]c3ccccc23)C(=O)N[C@@H](Cc2c[nH]cn2)C(=O)N[C@@H](Cc2c[nH]cn2)C(=O)OC)cc1`: 56%. Next, `CC(C)[C@H](NC(=O)c1coc(-c2ccccc2)n1)C(=O)NCC(=O)N[C@@H](Cc1c[nH]cn1)C(=O)Nc1ccc(F)cc1F`: 55%; `CCCCCCCCCCC(=O)N[C@@H](Cc1c[nH]cn1)C(=O)N[C@@H](Cc1ccccc1)C(=O)N[C@@H](Cc1ccc(O)cc1)C(=O)NOC(C)(C)C`: 76%; `CC(C)C[C@H](NC(=O)[C@H](COC(C)(C)C)NC(=O)[C@H](Cc1ccccc1)NC(=O)c1ccc(-c2ccccc2)cc1)C(=O)O`: 81%. The same measure for `O=C(/C=C/c1ccc(F)cc1)N[C@@H](CO)C(=O)N[C@@H](Cc1ccccc1)C(=O)N[C@@H](CO)C(=O)Nc1ccc(F)c(Cl)c1`: 89%; for `COC(=O)[C@H](Cc1ccccc1)NC(=O)CNC(=O)[C@@H]1CCCN1C(=O)/C=C/c1ccccc1`: 89%; for `NC(=O)CC[C@H](NC(=O)[C@H](Cc1ccccc1)NC(=O)[C@H](CO)NC(=O)CCc1ccccc1)C(=O)Nc1ccc(F)cc1F`: 104%. On to `O=C(/C=C/c1ccc(F)cc1)N[C@@H](CO)C(=O)N[C@@H](Cc1ccccc1)C(=O)N[C@@H](CO)C(=O)O`, for which the inhibition is 99%. Consider `Cc1nc(C)c(C(=O)OC[C@H](NC(=O)[C@H](Cc2ccccc2)NC(=O)[C@H](CO)NC(=O)c2coc(-c3ccccc3)n2)C(=O)O)o1`, for which the inhibition is 84%.

Consider `CCCCCCCCCCC(=O)N[C@@H](Cc1ccc(O)cc1)C(=O)N[C@@H](Cc1c[nH]cn1)C(=O)N[C@@H](Cc1c[nH]cn1)C(=O)NOC(C)(C)C`, for which the inhibition turned out to be 47%. The same measure for `CCCCCCCCCCCOc1ccc(C(=O)N[C@@H](Cc2ccc(O)cc2)C(=O)N[C@@H](Cc2ccc(O)cc2)C(=O)N[C@@H](Cc2ccc(O)cc2)C(=O)NCC(O)CO)cc1` (stereo not given in full): 90%; for `O=C(CNC(=O)[C@H](Cc1ccc(O)cc1)NC(=O)c1coc(-c2ccccc2)n1)N[C@@H](Cc1ccccc1)C(=O)O`: 65%; for `CC(C)C[C@H](NC(=O)[C@@H]1CCC(=O)N1)C(=O)N[C@@H](CCCCN)C(=O)NC1(C(=O)O)CCCCC1` ([pGlu]LK[Ac6c]-OH): 102% and 98%. Next, `NC(=O)CC[C@H](NC(=O)[C@H](Cc1ccccc1)NC(=O)CNC(=O)CCc1ccccc1)C(=O)Nc1ccc(F)cc1F`: 93%; `NCCCC[C@H](NC(=O)CCc1ccccc1)C(=O)N[C@@H](Cc1c[nH]cn1)C(=O)N[C@@H](CO)C(=O)Nc1ccc(F)cc1F`: 96%. `CCCCCCCCCCC(=O)N[C@@H](CC1=NCN=C1)C(=O)N[C@@H](Cc1c[nH]cn1)C(=O)N[C@@H](Cc1ccc(O)cc1)C(=O)Nc1ccccc1N`: the inhibition came to 74%. With `CCCCCCCCCCC(=O)N[C@@H](Cc1ccc(O)cc1)C(=O)N[C@@H](Cc1c[nH]cn1)C(=O)N[C@@H](Cc1c[nH]cn1)C(=O)OC` (Undecanoyl-Tyr-His-His-OMe), the inhibition was 32%. The same measure for `O=C(CNC(=O)[C@H](Cc1c[nH]cn1)NC(=O)OCc1ccccc1)N[C@@H](Cc1ccc(O)cc1)C(=O)NCCCn1ccnc1`: 85%; for `CCCCCCCCCCCOc1ccc(C(=O)N[C@@H](Cc2ccc(O)cc2)C(=O)N[C@@H](Cc2ccc(O)cc2)C(=O)N[C@@H](Cc2ccc(O)cc2)C(=O)Nc2ccc(F)cc2F)cc1`: 101%; for `O=C(/C=C/c1ccc(F)cc1)N[C@@H](CO)C(=O)N[C@@H](Cc1ccccc1)C(=O)N[C@@H](CO)C(=O)Nc1ccc(N2CCOCC2)cc1`: 79%. The same measure for `COC(=O)[C@H](CO)NC(=O)CNC(=O)[C@H](Cc1ccccc1)NC(=O)c1csc(-c2cccs2)n1`: 123%; for `CCCCCCCCCCCOc1ccc(C(=O)N[C@@H](Cc2ccc(O)cc2)C(=O)N[C@@H](Cc2ccc(O)cc2)C(=O)N[C@@H](Cc2ccc(O)cc2)C(=O)OC)cc1`: 102%; for `CC(C)C[C@H](NC(=O)[C@H](COC(C)(C)C)NC(=O)[C@H](Cc1ccccc1)NC(=O)/C=C/c1ccc(F)cc1)C(=O)Nc1nccs1`: 112%. Next, `CCCCCCCCCCC(=O)N[C@@H](Cc1c[nH]cn1)C(=O)N[C@@H](Cc1c[nH]cn1)C(=O)N[C@@H](CO)C(=O)OC` (Undecanoyl-His-His-Ser-OMe): 77%; `CC(C)C[C@H](NC(=O)[C@H](COC(C)(C)C)NC(=O)[C@H](Cc1ccccc1)NC(=O)c1ccc(-c2ccccc2)cc1)C(N)=O`: 48%. Turning to `CCCCCCCCCCC(=O)N[C@@H](Cc1c[nH]cn1)C(=O)N[C@@H](Cc1c[nH]cn1)C(=O)N[C@@H](Cc1ccc(O)cc1)C(=O)O` (Undecanoyl-His-His-Tyr-OH), the inhibition was 51%. Take `CCCCCCCCCCC(=O)N[C@@H](Cc1c[nH]cn1)C(=O)N[C@@H](Cc1c[nH]cn1)C(=O)N[C@@H](CO)C(=O)NO` (Undecanoyl-His-His-Ser-{NHOH}): the inhibition worked out at 78%.

As to `NC(=O)CC[C@H](NC(=O)[C@H](Cc1ccccc1)NC(=O)CNC(=O)CCc1ccccc1)C(N)=O` (Hydrocinnamoyl-Gly-Phe-Gln-NH2), the inhibition was found to be 103%. Next, `CC[C@H](C)[C@H](NC(=O)c1ccc(-c2ccccc2)cc1)C(=O)N[C@@H](C(=O)N[C@@H](CCC(N)=O)C(=O)N(C)OC)C(C)C`: 109%; `C[C@@H](O)[C@H](NC(=O)/C=C/c1ccccc1)C(=O)N[C@@H](Cc1ccccc1)C(=O)N[C@@H](CCC(N)=O)C(N)=O`: 78%; `CC(C)C[C@H](NC(=O)/C=C/c1ccccc1)C(=O)N[C@@H](Cc1ccccc1)C(=O)N[C@@H](Cc1ccccc1)C(=O)Nc1ccc(F)cc1F`: 93%. The same measure for `O=C(N[C@@H](Cc1c[nH]cn1)C(=O)N[C@@H](Cc1ccc(O)cc1)C(=O)N[C@@H](Cc1ccccc1)C(=O)O)OCc1ccc(OCc2ccccc2)cc1`: 53%. The same measure for `C[C@@H](O)[C@H](NC(=O)/C=C/c1ccccc1)C(=O)N[C@@H](Cc1ccccc1)C(=O)N[C@@H](CCC(N)=O)C(=O)Nc1ccc(F)c(Cl)c1`: 91%; for `CC(C)CCNC(=O)[C@H](Cc1ccccc1)NC(=O)CNC(=O)[C@@H]1CCCN1C(=O)/C=C/c1ccccc1`: 80%. On to `C[C@H](NC(=O)C(Br)C(Br)c1ccc(F)cc1)C(=O)NCC(=O)N[C@@H](Cc1ccc(O)cc1)C(=O)Nc1ccc(F)cc1F` (stereo not given in full), for which the inhibition came to 69%. With `CCCCOC(=O)[C@H](Cc1ccc(O)cc1)NC(=O)CNC(=O)[C@H](Cc1ccc(O)cc1)NC(=O)CCc1ccc(F)cc1`, the inhibition amounted to 47%. Next, `C[C@@H](O)[C@H](NC(=O)C(Br)C(Br)c1ccccc1)C(=O)N[C@@H](Cc1ccccc1)C(=O)N[C@@H](CCC(N)=O)C(=O)OCCCl` (stereo not given in full): 64%; `CC[C@H](C)[C@H](NC(=O)c1ccc(-c2ccccc2)cc1)C(=O)N[C@@H](C(=O)N[C@@H](CCC(N)=O)C(=O)N1CCCCC1)C(C)C`: 100%; `CC(C)C[C@H](NC(=O)[C@H](COC(C)(C)C)NC(=O)[C@H](Cc1ccccc1)NC(=O)/C=C/c1ccc(F)cc1)C(=O)O`: 103%.

Take `COc1ccc(NC(=O)[C@H](CCC(N)=O)NC(=O)[C@H](Cc2ccccc2)NC(=O)[C@H](CO)NC(=O)CCc2ccccc2)cc1`: the inhibition came to 101%. The same measure for `NC(=O)CC[C@H](NC(=O)[C@H](Cc1ccccc1)NC(=O)CNC(=O)CCc1ccccc1)C(=O)Nc1ccccc1` (Hydrocinnamoyl-Gly-Phe-Gln-NHPh): 80%; for `O=C(N[C@@H](Cc1ccc(O)cc1)C(=O)N[C@@H](Cc1ccc(O)cc1)C(=O)N[C@@H](Cc1ccc(O)cc1)C(=O)O)c1ccc(F)cc1F`: 106%; for `O=C(N[C@@H](Cc1ccc(O)cc1)C(=O)N[C@@H](Cc1ccc(O)cc1)C(=O)N[C@@H](Cc1ccc(O)cc1)C(=O)Nc1ccc(F)cc1F)c1ccc(F)cc1F`: 97%. The same measure for `CCCCCCCCCCC(=O)N[C@@H](Cc1c[nH]cn1)C(=O)N[C@@H](Cc1c[nH]cn1)C(=O)N[C@@H](Cc1ccc(O)cc1)C(=O)NCc1ccccn1`: 80%; for `CCCCCCCCCCCOc1ccc(C(=O)N[C@@H](Cc2ccc(O)cc2)C(=O)N[C@@H](Cc2ccc(O)cc2)C(=O)N[C@@H](Cc2ccc(O)cc2)C(=O)N(C)CCc2ccccn2)cc1`: 86%. The same measure for `CC(C)C[C@H](NC(=O)[C@@H]1CCCN1C(=O)/C=C/c1ccccc1)C(=O)N[C@@H](Cc1ccccc1)C(=O)NC1CCCCC1`: 82%; for `CCCCCCCCCCC(=O)N[C@@H](Cc1ccc(O)cc1)C(=O)N[C@@H](Cc1c[nH]cn1)C(=O)N[C@@H](Cc1ccc(O)cc1)C(=O)NO` (Undecanoyl-Tyr-His-Tyr-{NHOH}): 88%.

As to `C[C@H](NC(=O)CCc1ccccc1)C(=O)N[C@@H](Cc1ccccc1)C(=O)N[C@@H](CCC(N)=O)C(=O)NNc1ccccc1`, the inhibition was found to be 5%. As to `O=C(N[C@@H](CO)C1=N[C@H](C(=O)O)CO1)c1coc(-c2ccccc2)n1`, the inhibition is 93%.

Consider `O=C(CNC(=O)c1csc(-c2ccccc2)n1)N[C@@H](Cc1ccccc1)C(=O)N[C@@H](Cc1cn(C(c2ccccc2)(c2ccccc2)c2ccccc2)cn1)C(=O)O`, for which the inhibition was found to be 71%. Next, `CN(CCc1ccccn1)C(=O)[C@H](Cc1ccc(O)cc1)NC(=O)CNC(=O)[C@H](Cc1c[nH]cn1)NC(=O)OCc1ccccc1`: 85%; `C=CCCCOC(=O)[C@H](CCC(N)=O)NC(=O)[C@H](Cc1ccccc1)NC(=O)[C@H](C)NC(=O)CCc1ccccc1`: 75%. Next, `CC(C)C[C@H](NC(=O)[C@H](COC(C)(C)C)NC(=O)[C@H](Cc1ccccc1)NC(=O)/C=C/c1ccc(F)cc1)C(N)=O`: 83%.

One may read the inhibition as the relative decrease from the control value, in per cent.

The values are drawn from ChEMBL document CHEMBL1153722, “Design, synthesis, and characterization of peptide-based rab geranylgeranyl transferase inhibitors” (J Med Chem, 2009).
